Reference: the RNAGym collection of RNA variant scans (doi:10.1002/anie.201605470)

B1: Osa-1-4 twister ribozyme (parent)
chain: CCGCCUAACACUGCCAAUGCCGGUCCCAAGCCCGGAUAAAAGUGGAGGGGGCGG

Variants of: B1
Test: self-cleavage, relative activity (ratio to wild type); higher = more cleavage; co-transcriptional
Summary of the method: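 A DNA template was synthesised for a 54-nucleotide twister ribozyme from Oryza sativa, with 97 % wild-type base and 1 % of each other base at each of the 48 positions downstream of the cleavage site. The ribozyme cleaved itself co-transcriptionally during 2 h of in vitro transcription at 37 °C. Reverse transcription with a template-switching oligonucleotide, PCR amplification and deep sequencing followed, and cleavage status came from reads with or without upstream sequence. Relative activity is the fraction cleaved normalised to wild type.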

Which self-cleavage does the source give for A39U C21U here?
The self-cleavage was 0.99.

For A40C G13C, which self-cleavage is on record?
The self-cleavage was 0.01.

Which self-cleavage does the source give for A40C G13U here?
Its self-cleavage is 0.01.

Which self-cleavage does the source give for A40C G13A here?
Its self-cleavage is 0.03.

With A40C G42A as the variant, how does the self-cleavage read?
Its self-cleavage is 0.07.

With A40C G42U as the variant, how does the self-cleavage read?
Its self-cleavage is 0.03.

For A40C G42C, which self-cleavage is on record?
The self-cleavage was 0.06.

With A40U A7G as the variant, how does the self-cleavage read?
Its self-cleavage is 0.13.

Which self-cleavage does the source give for A40U A7C here?
The self-cleavage was 0.04.

For A40U A7U, which self-cleavage is on record?
The self-cleavage was 0.08.

With A39U G50A as the variant, how does the self-cleavage read?
The self-cleavage was 0.63.

With A39U G50C as the variant, how does the self-cleavage read?
Its self-cleavage is 0.82.

Which self-cleavage does the source give for A39U G50U here?
The self-cleavage was 1.01.

With A40G G35A as the variant, how does the self-cleavage read?
The self-cleavage was 0.71.

For A40G G35C, which self-cleavage is on record?
Its self-cleavage is 0.12.

For A40G G35U, which self-cleavage is on record?
The self-cleavage was 0.69.

For A39U C26G, which self-cleavage is on record?
The self-cleavage was 0.11.

With A39U C26A as the variant, how does the self-cleavage read?
The self-cleavage was 0.04.

For A39U C26U, which self-cleavage is on record?
Its self-cleavage is 0.54.

Which self-cleavage does the source give for A40G G44U here?
The self-cleavage was 0.38.

Which self-cleavage does the source give for A40G G44A here?
The self-cleavage was 0.21.

Which self-cleavage does the source give for A40G G44C here?
The self-cleavage was 0.64.

With A40C G47C as the variant, how does the self-cleavage read?
Its self-cleavage is 0.03.

With A40C G47U as the variant, how does the self-cleavage read?
Its self-cleavage is 0.04.

With A40C G47A as the variant, how does the self-cleavage read?
The self-cleavage was 0.05.

With A40C A46G as the variant, how does the self-cleavage read?
Its self-cleavage is 0.02.

Which self-cleavage does the source give for A40C A46C here?
The self-cleavage was 0.04.

With A40C A46U as the variant, how does the self-cleavage read?
The self-cleavage was 0.03.

For A39U G53U, which self-cleavage is on record?
Its self-cleavage is 0.19.

For A39U G53A, which self-cleavage is on record?
The self-cleavage was 0.49.

Which self-cleavage does the source give for A39U G53C here?
Its self-cleavage is 0.07.

Which self-cleavage does the source give for A40C G19C here?
The self-cleavage was 0.02.

Which self-cleavage does the source give for A40C G19U here?
Its self-cleavage is 0.04.

Which self-cleavage does the source give for A40C G19A here?
Its self-cleavage is 0.07.

With A40C as the variant, how does the self-cleavage read?
The self-cleavage was 0.09.

For A40G, which self-cleavage is on record?
Its self-cleavage is 0.91.

With A40U as the variant, how does the self-cleavage read?
Its self-cleavage is 0.85.

With A40C C25G as the variant, how does the self-cleavage read?
Its self-cleavage is 0.03.

For A40C C25A, which self-cleavage is on record?
Its self-cleavage is 0.03.

For A40C C25U, which self-cleavage is on record?
Its self-cleavage is 0.04.

For A40C U24C, which self-cleavage is on record?
The self-cleavage was 0.03.

For A40C U24G, which self-cleavage is on record?
Its self-cleavage is 0.01.

For A40C U24A, which self-cleavage is on record?
Its self-cleavage is 0.04.

With A40C U37C as the variant, how does the self-cleavage read?
Its self-cleavage is 0.07.

For A40C U37A, which self-cleavage is on record?
Its self-cleavage is 0.07.

For A40C U37G, which self-cleavage is on record?
The self-cleavage was 0.12.

For A40G G49C, which self-cleavage is on record?
Its self-cleavage is 0.07.

With A40G G49U as the variant, how does the self-cleavage read?
Its self-cleavage is 0.09.

Which self-cleavage does the source give for A40G G49A here?
The self-cleavage was 0.09.

For A40G C52A, which self-cleavage is on record?
The self-cleavage was 0.52.

With A40G C52U as the variant, how does the self-cleavage read?
Its self-cleavage is 0.94.

For A40G C52G, which self-cleavage is on record?
The self-cleavage was 0.65.

Which self-cleavage does the source give for A39U U24A here?
The self-cleavage was 0.07.

With A39U U24G as the variant, how does the self-cleavage read?
The self-cleavage was 0.03.

For A39U U24C, which self-cleavage is on record?
Its self-cleavage is 0.12.

For A40U A41C, which self-cleavage is on record?
Its self-cleavage is 0.87.

Which self-cleavage does the source give for A40U A41U here?
Its self-cleavage is 0.83.

Which self-cleavage does the source give for A40U A41G here?
Its self-cleavage is 0.1.

For A40G G34A, which self-cleavage is on record?
The self-cleavage was 0.44.

Which self-cleavage does the source give for A40G G34U here?
Its self-cleavage is 0.22.

Which self-cleavage does the source give for A40G G34C here?
Its self-cleavage is 0.2.

For A40C A41G, which self-cleavage is on record?
Its self-cleavage is 0.1.

With A40C A41C as the variant, how does the self-cleavage read?
The self-cleavage was 0.28.

With A40C A41U as the variant, how does the self-cleavage read?
Its self-cleavage is 0.42.

Which self-cleavage does the source give for A40C G54U here?
The self-cleavage was 0.12.

Which self-cleavage does the source give for A40C G54C here?
The self-cleavage was 0.07.

Which self-cleavage does the source give for A40C G54A here?
Its self-cleavage is 0.09.

With A39U G49A as the variant, how does the self-cleavage read?
The self-cleavage was 0.11.

With A39U G49C as the variant, how does the self-cleavage read?
The self-cleavage was 0.06.

With A39U G49U as the variant, how does the self-cleavage read?
The self-cleavage was 0.08.

Which self-cleavage does the source give for A39U G54A here?
Its self-cleavage is 0.73.

With A39U G54U as the variant, how does the self-cleavage read?
The self-cleavage was 0.77.

With A39U G54C as the variant, how does the self-cleavage read?
Its self-cleavage is 0.73.

With A40C C20G as the variant, how does the self-cleavage read?
Its self-cleavage is 0.04.

For A40C C20A, which self-cleavage is on record?
The self-cleavage was 0.09.

For A40C C20U, which self-cleavage is on record?
The self-cleavage was 0.08.

Which self-cleavage does the source give for A39U G44U here?
The self-cleavage was 0.9.

Which self-cleavage does the source give for A39U G44A here?
The self-cleavage was 0.77.

For A39U G44C, which self-cleavage is on record?
Its self-cleavage is 0.91.

With A40G C14G as the variant, how does the self-cleavage read?
The self-cleavage was 0.11.

Which self-cleavage does the source give for A40G C14A here?
Its self-cleavage is 0.4.

With A40G C14U as the variant, how does the self-cleavage read?
The self-cleavage was 0.2.

For A40C G45A, which self-cleavage is on record?
The self-cleavage was 0.04.
